Measured values: ChEMBL document CHEMBL1177893, “Evaluation of labdane derivatives as potential anti-inflammatory agents” (Eur J Med Chem, 2010)
Calls of active or inactive are those of the source. The rule behind the calls is not given here.

Experiments:
[1] = tested on: RAW264.7; assay: Antiinflammatory activity in mouse RAW264.7 cells assessed as inhibition of LPS-induced nitrite production treated 30 mins before LPS challenge measured after 24 hrs by Griess method; type: functional, cell-based
Summary of the method: (§1)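 RAW 264.7 cells pre-incubated 30 min with compound (1, 2, 5, 10, 25 µM; range tested up to 50 µM), then LPS 250 ng/ml for 24 h. Medium nitrite measured by Griess reaction (sulfanilamide/naphthylethylenediamine in phosphoric acid, 10 min room temperature), read spectrophotometrically. IC50 is the concentration giving 50% inhibition of NO release. Three independent experiments in triplicate.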

[2] = tested on: RAW264.7; assay: Cytotoxicity against LPS-stimulated mouse RAW264.7 cells assessed as cell viability at 10 uM after 24 hrs by MTT assay; type: cell-based; conditions: raw264.7, 24 h
Summary of the method: (§2)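 RAW 264.7 cells plated at 10⁵ cells/well, pre-incubated 30 min with compound (1-25 µM), then LPS 250 ng/ml for 24 h. MTT added for 4 h at 37 °C; formazan dissolved in DMSO, absorbance read at 540 nm. Viability expressed relative to untreated controls. Triplicate wells, at least three independent experiments.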

[3] = Cytotoxicity against LPS-stimulated mouse RAW264.7 cells assessed as cell viability at 1 uM after 24 hrs by MTT assay; type: cell-based; conditions: LPS-stimulated RAW264.7 cells, read-out: Activity; summary of the method: as §2
[4] = tested on: RAW264.7; assay: Antiinflammatory activity in mouse RAW264.7 cells assessed as inhibition of LPS-induced PGE2 production treated 30 mins before LPS challenge measured after 24 hrs by ELISA; type: functional, cell-based
Summary of the method: (§3)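 RAW 264.7 macrophages pretreated 30 min with compound, then stimulated with LPS 250 ng/ml for 24 h. PGE2 in culture medium quantified in duplicate by EIA kit. IC50 is the concentration giving 50% inhibition of PGE2 release. Three independent experiments in triplicate.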

[5] = tested on: RAW264.7; assay: Cytotoxicity against LPS-stimulated mouse RAW264.7 cells assessed as cell viability at 25 uM after 24 hrs by MTT assay; type: cell-based; conditions: raw264.7, 24 h; summary of the method: as §2
[6] = tested on: RAW264.7; assay: Antiinflammatory activity in mouse RAW264.7 cells assessed as inhibition of LPS-induced nitrite production at 25 uM treated 30 mins before LPS challenge measured after 24 hrs by Griess method; type: functional, cell-based; summary of the method: as §1
[7] = tested on: RAW264.7; assay: Antiinflammatory activity in mouse RAW264.7 cells assessed as inhibition of LPS-induced PGE2 production at 25 uM treated 30 mins before LPS challenge measured after 24 hrs by ELISA; type: functional, cell-based; summary of the method: as §3
[8] = tested on: Mus musculus; assay: Antiinflammatory activity in Swiss mouse assessed as reduction of 12-O-tetradecanoylphorbol acetate-induced ear swelling at 0.25 to 1 mg/ear administered topically measured after 4 hrs; type: functional, organism-based
Summary of the method: (§4)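 TPA ([…]) applied to inner and outer surfaces of right ear of Swiss mice (20-25 g); test agent applied topically in acetone 30 min before TPA. Mice killed after 4 h; equal ear punches weighed, edema as right-over-left weight increase. MPO measured in saline homogenate supernatants (10,000g, 15 min, 4 °C) with tetramethylbenzidine substrate, pH 5.4 phosphate. Three independent experiments in triplicate.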

[9] = tested on: Mus musculus; assay: Antiinflammatory activity in Swiss mouse ear homogenates assessed as reduction of 12-O-tetradecanoylphorbol acetate-induced myeloperoxidase activity at 0.25 to 1 mg/ear administered topically measured after 4 hrs; type: functional, organism-based; summary of the method: as §4
[10] = tested on: RAW264.7; assay: Antiinflammatory activity in mouse RAW264.7 cells assessed as inhibition of LPS-induced nitrite production at 50 uM treated 30 mins before LPS challenge measured after 24 hrs by Griess method; type: functional, cell-based; summary of the method: as §1

SMILES	IC50 [1]	inhibition [1]	Activity [2]	viability at 24 h, 1 µM [3]	IC50 [4]	inhibition [4]	Activity [5]	inhibition [6]	inhibition [7]	Activity [8]	Activity [9]	inhibition [10]
CC(=O)OCC[C@@H](C)CC[C@@H]1[C@@]2(C)CCCC(C)(C)[C@@H]2CC[C@@]1(C)O	15 µM	Dose-dependent effect	Non-toxic	90%	25 µM	Dose-dependent effect						
C[C@@H](CC[C@@H]1[C@@]2(C)CCCC(C)(C)[C@@H]2CC[C@@]1(C)O)CC(=O)O [LABDANIC ACID]	> 50 µM			80%	> 50 µM							
CC1=C(CC[C@H](C)CCO)[C@@]2(C)CCCC(C)(C)[C@@H]2CC1	15 µM	Dose-dependent effect		75%	20 µM	Dose-dependent effect	Toxic					
COC(=O)C[C@@H](C)CC[C@@H]1[C@@]2(C)CCCC(C)(C)[C@@H]2CC[C@@]1(C)O [LABDANIC ACID METHYL ESTER]	5 µM	Dose-dependent effect	Non-toxic	95%	10 µM	Dose-dependent effect		Active	Active	Active	Active	
CC(=N)NCc1cccc(CN)c1												Active
C[C@H](CC=O)CC[C@@H]1[C@@]2(C)CCCC(C)(C)[C@@H]2CC[C@@]1(C)O	> 50 µM			80%	> 50 µM							
C[C@H](CCO)CC[C@@]1(C)C2=C(CC[C@@H]1C)C(C)(C)CCC2	10 µM	Dose-dependent effect		75%	25 µM	Dose-dependent effect	Toxic					
C[C@H](CCOC(=O)c1ccc(Br)cc1)CC[C@@H]1[C@@]2(C)CCCC(C)(C)[C@@H]2CC[C@@]1(C)O	> 50 µM			80%	> 50 µM							
C[C@H](CCO)CC[C@@H]1[C@@]2(C)CCCC(C)(C)[C@@H]2CC[C@@]1(C)O [LABDANEDIOL]	15 µM	Dose-dependent effect	Toxic	40%	25 µM	Dose-dependent effect						
CCCCCCCCCCCC(=O)OCC[C@@H](C)CC[C@@H]1[C@@]2(C)CCCC(C)(C)[C@@H]2CC[C@@]1(C)O	> 50 µM			80%	> 50 µM							
